ChEMBL document CHEMBL3098054, “The synthesis of novel taxoids for oral administration” (Bioorg Med Chem, 2014)

Assays:
HT-29 = assay: Cytotoxicity against human HT-29 cells at 1 uM after 72 hrs by MTT assay; format: functional; conditions: HT-29, 72 h, read-out: GI
In short: (§1)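 Cells plated at 2000–5000/well, attached overnight at 37 °C. DMSO stocks (100 mM) serially diluted in medium to a final 1 µM, tested in duplicate wells. Exposure 72 h at 37 °C, 5% CO₂. MTT (5 mg/mL, 10 µL) added for 4 h. Lysis in 10% SDS / 5% isopropanol / 0.012 N HCl, then OD read at 580–680 nm.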

A-375 = assay: Cytotoxicity against human A375 cells at 1 uM after 72 hrs by MTT assay; format: functional; conditions: A-375, 72 h, read-out: GI
In short: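 Cells plated at 2000–5000/well, attached overnight at 37 °C. DMSO stocks (100 mM) serially diluted in medium to a final 1 µM, tested in duplicate wells. MTT (5 mg/mL, 10 µL) added for 4 h. Lysis in 10% SDS / 5% isopropanol / 0.012 N HCl, then OD read at 580–680 nm.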

MCF7 [1] = assay: Cytotoxicity against human MCF7 cells at 1 uM after 72 hrs by MTT assay; format: functional; conditions: MCF7, 72 h, read-out: GI; in short: as §1
A2780 = assay: Cytotoxicity against human A2780 cells at 1 uM after 72 hrs by MTT assay; format: functional; conditions: A2780, 72 h, read-out: GI; in short: as §1
NCI-H460 = assay: Cytotoxicity against human NCI-H460 cells at 1 uM after 72 hrs by MTT assay; format: functional; conditions: NCI-H460, 72 h, read-out: GI; in short: as §1
DU-145 = assay: Cytotoxicity against human DU145 cells at 1 uM after 72 hrs by MTT assay; format: functional; conditions: DU-145, 72 h, read-out: GI; in short: as §1
HL-60 = assay: Cytotoxicity against human HL60 cells at 1 uM after 72 hrs by MTT assay; format: functional; conditions: HL-60, 72 h, read-out: GI; in short: as §1
[2] = Apparent permeability from apical to basolateral side in human Caco2 cells at 10 uM after 90 mins by LC-MS/MS analysis; format: ADME, cell-based, Caco-2; conditions: Caco-2
HeLa = assay: Cytotoxicity against human HeLa cells at 1 uM after 72 hrs by MTT assay; format: functional; conditions: read-out: GI; in short: as §1
MCF7 [3] = assay: Cytotoxicity against human MCF7 cells after 72 hrs by MTT assay; format: functional, cell-based; conditions: MCF7, 72 h
In short: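 MCF-7 cells exposed to compound for 72 h and read by MTT. At least six replicate wells per assay, run on three separate occasions. IC₅₀ given as mean with standard deviation.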

| Structure (SMILES) | inhibition of growth at 1 µM (HT-29) [%] | inhibition of growth at 1 µM (A-375) [%] | inhibition of growth at 1 µM (MCF7 [1]) [%] | inhibition of growth at 1 µM (A2780) [%] | inhibition of growth at 1 µM (NCI-H460) [%] | inhibition of growth at 1 µM (DU-145) [%] | inhibition of growth at 1 µM (HL-60) [%] | Papp A→B at 1.5 h, 10 µM [2] [×10⁻⁶ cm/s] | inhibition of growth at 1 µM (HeLa) [%] | IC50 (MCF7 [3]) [nM] |
| --- | --- | --- | --- | --- | --- | --- | --- | --- | --- | --- |
| COC(=O)O[C@H]1C[C@H]2OC[C@@]2(OC(C)=O)[C@H]2[C@H](OC(=O)c3ccccc3)[C@]3(O)C[C@H](OC(=O)[C@H](O)[C@@H](NC(=O)c4ccccc4)c4ccccc4)C(C)=C([C@@H](OC)C(=O)[C@]12C)C3(C)C | 89.7 | 94 | 107 | 96.9 | 90.3 | 88.3 | 97.8 | 3.32 | 102 | – |
| CO[C@H]1C(=O)[C@]2(C)[C@@H](OC(=O)N(C)C)C[C@H]3OC[C@@]3(OC(C)=O)[C@H]2[C@H](OC(=O)c2ccccc2)[C@]23OC(=O)O[C@H]2[C@H](OC(=O)[C@H](O)[C@@H](NC(=O)OC(C)(C)C)c2ccccn2)C(C)=C1C3(C)C | – | – | – | – | – | – | – | 2.46 | – | 18.2 |
| CO[C@H]1C[C@H]2OC[C@@]2(OC(C)=O)[C@H]2[C@H](OC(=O)c3ccccc3)[C@]3(O)C[C@H](OC(=O)[C@H](O)[C@@H](NC(=O)c4ccccc4)c4ccccc4)C(C)=C([C@@H](OC(=O)N(C)C)C(=O)[C@]12C)C3(C)C | 87.9 | 87.7 | 85.7 | 96.3 | 86.5 | 87.1 | 97.5 | 2.94 | 102 | – |
| COC(=O)O[C@H]1C[C@H]2OC[C@@]2(OC(C)=O)[C@H]2[C@H](OC(=O)c3ccccc3)[C@]34OC(=O)O[C@H]3[C@H](OC(=O)[C@H](O)[C@@H](NC(=O)OC(C)(C)C)c3ccccc3)C(C)=C([C@@H](OC)C(=O)[C@]12C)C4(C)C | – | – | – | – | – | – | – | 3.93 | – | 3.84 |
| CO[C@H]1C(=O)[C@]2(C)[C@@H](OC(=O)N(C)C)C[C@H]3OC[C@@]3(OC(C)=O)[C@H]2[C@H](OC(=O)c2ccccc2)[C@]2(O)C[C@H](OC(=O)[C@H](O)[C@@H](NC(=O)c3ccccc3)c3ccccc3)C(C)=C1C2(C)C | 89.4 | 88.4 | 90.8 | 95.6 | 87.7 | 85.8 | 97.8 | 3.27 | 103 | 64.7 |
| COC(=O)O[C@H]1C(=O)[C@]2(C)[C@@H](OC)C[C@H]3OC[C@@]3(OC(C)=O)[C@H]2[C@H](OC(=O)c2ccccc2)[C@]23OC(=O)O[C@H]2[C@H](OC(=O)[C@H](O)[C@@H](NC(=O)OC(C)(C)C)c2ccccc2)C(C)=C1C3(C)C | – | – | – | – | – | – | – | < 1.43 | – | 3.24 |
| CO[C@H]1C(=O)[C@]2(C)CC[C@H]3OC[C@@]3(OC(C)=O)[C@H]2[C@H](OC(=O)c2ccccc2)[C@]2(O)C[C@H](OC(=O)[C@H](O)[C@@H](NC(=O)OC(C)(C)C)c3ccccc3)C(C)=C1C2(C)C | – | – | – | – | – | – | – | 3.64 | 101 | 3.33 |
| CO[C@H]1C(=O)[C@]2(C)[C@@H](OC(=O)N(C)C)C[C@H]3OC[C@@]3(OC(C)=O)[C@H]2[C@H](OC(=O)c2ccccc2)[C@]2(O)C[C@H](OC(=O)[C@H](O)[C@@H](NC(=O)OC(C)(C)C)c3ccccn3)C(C)=C1C2(C)C | – | – | – | – | – | – | – | 4.41 | 103 | 46.6 |
| CO[C@H]1C[C@H]2OC[C@@]2(OC(C)=O)[C@H]2[C@H](OC(=O)c3ccccc3)[C@]34OC(=O)O[C@H]3[C@H](OC(=O)[C@H](O)[C@@H](NC(=O)OC(C)(C)C)c3ccccn3)C(C)=C([C@@H](OC(=O)N(C)C)C(=O)[C@]12C)C4(C)C | – | – | – | – | – | – | – | 4.68 | – | 14.3 |
| CO[C@H]1C(=O)[C@]2(C)[C@@H](OC)C[C@H]3OC[C@@]3(OC(C)=O)[C@H]2[C@H](OC(=O)c2ccccc2)[C@]2(O)C[C@H](OC(=O)[C@H](O)[C@@H](NC(=O)OC(C)(C)C)c3ccccc3)C(C)=C1C2(C)C [CABAZITAXEL] | 87.2 | 97 | 88.5 | 93.8 | 79.8 | 83.1 | 97.8 | 3.73 | 98.2 | – |
